Results on ten molecules are retold here after ChEMBL document CHEMBL1131179, “Structural optimization affording 2-(R)-(1-(R)-3, 5-bis(trifluoromethyl)phenylethoxy)-3-(S)-(4-fluoro)phenyl-4- (3-oxo-1,2,4-triazol-5-yl)methylmorpholine, a potent, orally active, long-acting morpholine acetal human NK-1 receptor antagonist” (J Med Chem, 1998).

In one assay the target is Substance-P receptor (Homo sapiens, UniProt P25103). Put plainly: Displacement of [125I]-labeled SP from the human Tachykinin receptor 1 expressed in CHO cells. The assay is classed as cell-based. (In a radioligand displacement assay an active substance lowers the binding of a labelled ligand.)
Chain of Substance-P receptor (P25103 whole entry): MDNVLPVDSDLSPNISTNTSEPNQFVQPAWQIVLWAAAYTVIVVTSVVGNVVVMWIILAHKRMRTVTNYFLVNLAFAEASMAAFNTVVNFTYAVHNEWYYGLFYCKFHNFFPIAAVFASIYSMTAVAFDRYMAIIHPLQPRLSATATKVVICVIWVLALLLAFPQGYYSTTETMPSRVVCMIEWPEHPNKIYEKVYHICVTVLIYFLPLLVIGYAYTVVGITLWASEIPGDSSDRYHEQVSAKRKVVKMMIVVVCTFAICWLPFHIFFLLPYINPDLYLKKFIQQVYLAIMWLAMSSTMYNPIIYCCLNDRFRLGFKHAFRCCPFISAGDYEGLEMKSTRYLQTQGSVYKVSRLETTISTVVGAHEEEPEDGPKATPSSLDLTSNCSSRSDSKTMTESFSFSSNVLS
The subject of assay [1] is Cavia porcellus. Kind of assay: Inhibition of resiniferatoxin-induced systemic vascular leakage in guinea pig (SYVAL) upon oral administration at 24 hr r. The assay is classed as functional. The gist of the method:
(§1)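 Guinea pigs dosed orally 1 or 24 h before iv resiniferatoxin challenge (400 µL/kg over 30 s, penile vein), given 10 min after Evans Blue. Killed 10 min post-challenge. Bladder, trachea and esophagus dried (24 h, 65 °C) and extracted with plasma in formamide (65 °C, 24 h). Extravasation read at OD620-650 against plasma, as mg plasma/g dry tissue. n = 4-12 per point; ID50 by nonlinear least-squares regression of mean data.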

For assay [2], the system named is Gerbillinae. Put plainly: Inhibition of GR 73632-induced foot tapping in gerbils upon intravenous administration of compound after 24 hr. To be noted: read-out: ID50 (the source's name). The assay is classed as functional. The gist of the method:
(§2)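 Male or female Mongolian gerbils (35–70 g) under isoflurane/oxygen anaesthesia. Test compound or vehicle is given iv into the jugular vein at 5 mL/kg. At 0, 4 or 24 h, GR 73,632 (3 pmol) is infused icv via a needle 4.5 mm below bregma. Hind foot tapping is timed for 5 min after recovery. 3–9 animals per dose. ID50 by nonlinear least-squares regression of mean data.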

Assay [3] concerns Gerbillinae. Kind of assay: Inhibition of GR 73632-induced foot tapping in gerbils upon intravenous administration of compound after 4 hr. It is filed as functional. To be noted: read-out: ID50 (the source's name). Put shortly:
as §2

The subject of assay [4] is Cavia porcellus. Kind of assay: Inhibition of resiniferatoxin-induced systemic vascular leakage in guinea pig (SYVAL) upon oral administration at 1 hr. It is filed as functional. To be noted: read-out: ID50 (the source's name). The gist of the method: as §1
In assay [5] the test system is Gerbillinae. Put plainly: Inhibition of GR 73632-induced foot tapping in gerbils upon intravenous administration of compound. The assay is classed as functional. To be noted: read-out: ID50 (the source's name). The gist of the method:
as §2

Assay [6] concerns Mustela putorius furo. Put plainly: compound was tested for antiemetic action in ferret at 0.3 mg/kg after intravenous administration followed by emetogen (cisplatin) challenge at 10 mg/kg, iv after 3 min. The assay is classed as functional. The gist of the method:
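Male ferrets (1.0–2.0 kg) under halothane receive 0.3 mg/kg iv in PEG 300 vehicle, then cisplatin 10 mg/kg iv 3 min later. Retches and vomits are counted over 240 min and compared with vehicle controls. 4–7 animals per group.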

The subject of assay [7] is Mustela putorius furo. Put plainly: compound was tested for antiemetic action in ferret at 3 mg/kg after peroral administration followed by emetogen (apomorphine) challenge at 0.25 mg/kg, sc. It is filed as functional.
Assay [8] relates to Mustela putorius furo. Kind of assay: compound was tested for antiemetic action in ferret at 3 mg/kg after peroral administration followed by emetogen (morphine) challenge at 0.5 mg/kg, sc. It is filed as functional. The gist of the method: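 Male ferrets (1.0–2.0 kg) receive 3.0 mg/kg po in 0.5% Methocel or vehicle. 60 min later they get a sc emetogen: apomorphine or morphine 0.5 mg/kg. Retches and vomits are counted for 30 min versus vehicle controls. 4–7 animals per group.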

The test system of assay [9] is Mustela putorius furo. Put plainly: compound was tested for antiemetic action in ferret at 3 mg/kg after peroral administration followed by emetogen (cisplatin) challenge at 10 mg/kg, iv after 60 min.
The test system of assay [10] is Mustela putorius furo. The description is as above. This is another data set of the same source.
Assay [11] relates to Mustela putorius furo. The description is as above. The source holds these as a separate data set.
For assay [12], the system named is Mustela putorius furo. Described as above. The source holds these as a separate data set.

`C[C@@H](O[C@H]1OCCN(Cc2n[nH]c(O)n2)[C@H]1c1ccccc1)c1cc(F)cc(C(F)(F)F)c1`: at Substance-P receptor, the IC50 (in general, the concentration that inhibits the measured activity by half) amounted to 0.1 nM.
With `O=c1[nH]nc(CN2CCO[C@H](OCc3cc(C(F)(F)F)cc(C(F)(F)F)c3)[C@@H]2c2ccc(F)cc2)[nH]1`, the ID90 with Cavia porcellus [1] was found to be 2.3 mg/kg. Also, the ED50 in the assay with Gerbillinae [2] was determined as 1.24 mg/kg; in the assay with Gerbillinae [3], 0.07 mg/kg; in the assay on Cavia porcellus [4], 0.008 mg/kg; in the assay with Gerbillinae [5], 0.3 mg/kg. Besides, on Substance-P receptor, the concentration for half-maximal inhibition (IC50) amounted to 0.07 nM.
As for `C[C@@H](O[C@H]1OCCN(Cc2n[nH]c(=O)[nH]2)[C@H]1c1ccccc1)c1cc(C(F)(F)F)cc(C(F)(F)F)c1`, the half-inhibitory concentration (IC50) on Substance-P receptor came out at 0.88 nM.
`C[C@H](O[C@H]1OCCN(Cc2n[nH]c(O)n2)[C@H]1c1ccccc1)c1cc(C(F)(F)F)cc(C(F)(F)F)c1` returned an ID90 in the assay on Cavia porcellus [1] of 2.3 mg/kg. Further, the ED50 is 1.11 mg/kg with Gerbillinae [2], 0.04 mg/kg in the assay with Gerbillinae [3], 0.01 mg/kg in the assay on Cavia porcellus [4] and 0.16 mg/kg in the assay with Gerbillinae [5]. For the same molecule, the half-inhibitory concentration (IC50) at Substance-P receptor amounted to 0.09 nM.
With `C[C@@H](O[C@H]1OCCN(Cc2n[nH]c(O)n2)[C@H]1c1ccccc1)c1cccc(C(F)(F)F)c1`, the IC50 at Substance-P receptor was 0.27 nM.
In turn, `O=c1[nH]nc(CN2CCO[C@H](OCc3cc(C(F)(F)F)cc(C(F)(F)F)c3)[C@@H]2c2ccccc2)[nH]1` displayed an ID90 in the assay on Cavia porcellus [1] of 5.4 mg/kg. Also, the ED50 in the assay on Gerbillinae [2] was 2.88 mg/kg; in the assay on Cavia porcellus [4], 0.006 mg/kg; in the assay on Gerbillinae [5], 0.85 mg/kg.
As to `COc1ccc(-n2nnnc2C(F)(F)F)cc1CNC1CCCNC1c1ccccc1` (racemic), the ED50 with Gerbillinae [2] was more than 10 mg/kg; in the assay on Gerbillinae [3], 0.02 mg/kg; in the assay with Gerbillinae [5] it was 0.04 mg/kg.
Take `COc1ccc(OC(F)(F)F)cc1CN[C@H]1CCCN[C@H]1c1ccccc1` (racemic): the ID90 in the assay with Cavia porcellus [1] was more than 10 mg/kg. Moreover, the ED50 with Gerbillinae [2] was 5.37 mg/kg; with Gerbillinae [3] it was 0.24 mg/kg; in the assay with Cavia porcellus [4], 0.01 mg/kg; in the assay with Gerbillinae [5] it was 0.03 mg/kg.
For `C[C@@H](O[C@H]1OCCN(Cc2n[nH]c(=O)[nH]2)[C@H]1c1ccc(F)cc1)c1cc(C(F)(F)F)cc(C(F)(F)F)c1` [APREPITANT], the Control retches was 100 in the assay on Mustela putorius furo [6], 28.3 in the assay on Mustela putorius furo [7], 44.7 in the assay with Mustela putorius furo [8] and 154.8 in the assay on Mustela putorius furo [11]. The Control vomits is on record as 12.7 in the assay on Mustela putorius furo [6], 3.3 in the assay with Mustela putorius furo [7], 5.5 in the assay on Mustela putorius furo [8] and 22.3 with Mustela putorius furo [10]. Also, the Retches with Mustela putorius furo [6] is reported as 5.3; in the assay with Mustela putorius furo [7], 4.1; with Mustela putorius furo [8], 6; in the assay with Mustela putorius furo [12], 2.8. The Vomits with Mustela putorius furo [6] was determined as 1; in the assay on Mustela putorius furo [7], 0.7; in the assay on Mustela putorius furo [8], 0.5; with Mustela putorius furo [9], 0.5. The molecule also showed an ID90 in the assay on Cavia porcellus [1] of 1.8 mg/kg. In addition, the ED50 in the assay on Gerbillinae [2] worked out at 0.33 mg/kg; with Gerbillinae [3], 0.04 mg/kg; in the assay with Cavia porcellus [4], 0.008 mg/kg; in the assay with Gerbillinae [5] it was 0.36 mg/kg.
In the assay with Cavia porcellus [1], `COc1ccc(-n2nnnc2C(F)(F)F)cc1CN[C@H]1CCCN[C@H]1c1ccccc1` [VOFOPITANT] had an ID90 of more than 10 mg/kg. For the same molecule, the ED50 with Cavia porcellus [4] was determined as 0.007 mg/kg. On Substance-P receptor, this molecule displayed an IC50 of 0.08 nM.
